In ChEMBL document CHEMBL1127451, “Benzoselenazolinone derivatives designed to be glutathione peroxidase mimetics feature inhibition of cyclooxygenase/5-lipoxygenase pathways and anti-inflammatory activity” (1994):

Key:
Assay type in all cases: functional
Rattus norvegicus [1] = assay: Tested for acute anti-inflammatory activity of the antirat serum-induced edema in rats at dose of 0.1 mg/kg at time interval- 2 hr
Summary of the method: (§1)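 Oral dosing of fasted Wistar rats (200–240 g, six per group) with drug in 0.5 mL 2% gelatin; 1 h later 0.1 mL rabbit antirat serum given by subplantar injection into hind paw.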

Rattus norvegicus [2] = assay: Tested for acute anti-inflammatory activity of carrageenan-induced foot edema in rats at dose of 0.1 mg/kg at time interval- 0.5 hr
Summary of the method: (§2)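 Fasted male-unspecified Wistar rats (200–240 g), groups of six, dosed orally with drug in 0.5 mL 2% gelatin; 1 h later 0.1 mL carrageenan (2% in […]) injected subplantar into hind paw. Paw volume by water plethysmometer at 0, 0.5, 1, 2, 3, 4 h; mean swelling versus vehicle-treated group expressed as percent inhibition.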

Rattus norvegicus [3] = assay: Tested for acute anti-inflammatory activity of carrageenan-induced foot edema in rats at dose of 0.1 mg/kg at time interval- 1 hr; summary of the method: as §2
Rattus norvegicus [4] = assay: Tested for acute anti-inflammatory activity of carrageenan-induced foot edema in rats at dose of 0.1 mg/kg at time interval- 2 hr; summary of the method: as §2
Rattus norvegicus [5] = assay: Tested for acute anti-inflammatory activity of carrageenan-induced foot edema in rats at dose of 0.1 mg/kg at time interval- 3h; summary of the method: as §2
Rattus norvegicus [6] = assay: Tested for acute anti-inflammatory activity of carrageenan-induced foot edema in rats at dose of 0.1 mg/kg at time interval- 4 hr; summary of the method: as §2
Rattus norvegicus [7] = assay: Tested for acute anti-inflammatory activity of carrageenan-induced foot edema in rats at dose of 10 mg/kg at time interval- 0.5 hr; summary of the method: as §2
Rattus norvegicus [8] = assay: Tested for acute anti-inflammatory activity of carrageenan-induced foot edema in rats at dose of 10 mg/kg at time interval- 1 hr; summary of the method: as §2
Rattus norvegicus [9] = assay: Tested for acute anti-inflammatory activity of carrageenan-induced foot edema in rats at dose of 10 mg/kg at time interval- 2 hr; summary of the method: as §2
Rattus norvegicus [10] = assay: Tested for acute anti-inflammatory activity of carrageenan-induced foot edema in rats at dose of 10 mg/kg at time interval- 3h; summary of the method: as §2
Rattus norvegicus [11] = assay: Tested for acute anti-inflammatory activity of carrageenan-induced foot edema in rats at dose of 10 mg/kg at time interval- 4 hr; summary of the method: as §2
Rattus norvegicus [12] = assay: Tested for acute anti-inflammatory activity of carrageenan-induced foot edema in rats at dose of 1 mg/kg at time interval- 0.5 hr; summary of the method: as §2
Rattus norvegicus [13] = assay: Tested for acute anti-inflammatory activity of carrageenan-induced foot edema in rats at dose of 1 mg/kg at time interval- 1 hr; summary of the method: as §2
Rattus norvegicus [14] = assay: Tested for acute anti-inflammatory activity of carrageenan-induced foot edema in rats at dose of 1 mg/kg at time interval- 2 hr; summary of the method: as §2
Rattus norvegicus [15] = assay: Tested for acute anti-inflammatory activity of carrageenan-induced foot edema in rats at dose of 1 mg/kg at time interval- 3h; summary of the method: as §2
Rattus norvegicus [16] = assay: Tested for acute anti-inflammatory activity of carrageenan-induced foot edema in rats at dose of 1 mg/kg at time interval- 4 hr; summary of the method: as §2
Rattus norvegicus [17] = assay: Tested for acute anti-inflammatory activity of the antirat serum-induced edema at dose of 1 mg/kg at time interval- 3h; summary of the method: as §1
Rattus norvegicus [18] = assay: Tested for acute anti-inflammatory activity of the antirat serum-induced edema in rats at dose of 0.1 mg/kg at time interval- 0.5 hr; summary of the method: as §1
Rattus norvegicus [19] = assay: Tested for acute anti-inflammatory activity of the antirat serum-induced edema in rats at dose of 0.1 mg/kg at time interval- 3h; summary of the method: as §1
Rattus norvegicus [20] = assay: Tested for acute anti-inflammatory activity of the antirat serum-induced edema in rats at dose of 0.1 mg/kg at time interval- 4 hr; summary of the method: as §1
Rattus norvegicus [21] = assay: Tested for acute anti-inflammatory activity of the antirat serum-induced edema in rats at dose of 10 mg/kg at time interval- 0.5 hr; summary of the method: as §1
Rattus norvegicus [22] = assay: Tested for acute anti-inflammatory activity of the antirat serum-induced edema in rats at dose of 10 mg/kg at time interval- 1 hr; summary of the method: as §1
Rattus norvegicus [23] = assay: Tested for acute anti-inflammatory activity of the antirat serum-induced edema in rats at dose of 10 mg/kg at time interval- 3h; summary of the method: as §1
Rattus norvegicus [24] = assay: Tested for acute anti-inflammatory activity of the antirat serum-induced edema in rats at dose of 10 mg/kg at time interval- 4 hr; summary of the method: as §1
Rattus norvegicus [25] = assay: Tested for acute anti-inflammatory activity of the antirat serum-induced edema in rats at dose of 1 mg/kg at time interval- 0.5 hr; summary of the method: as §1
Rattus norvegicus [26] = assay: Tested for acute anti-inflammatory activity of the antirat serum-induced edema in rats at dose of 1 mg/kg at time interval- 1 hr; summary of the method: as §1
Rattus norvegicus [27] = assay: Tested for acute anti-inflammatory activity of the antirat serum-induced edema in rats at dose of 1 mg/kg at time interval- 2 hr; summary of the method: as §1
Rattus norvegicus [28] = assay: Tested for acute anti-inflammatory activity of the antirat serum-induced edema in rats at dose of 1 mg/kg at time interval- 4 hr; summary of the method: as §1
Rattus norvegicus [29] = assay: Tested for acute anti-inflammatory activity of the antirat serum-induced edema in rats at dose of 0.1 mg/kg at time interval- 1 hr; summary of the method: as §1
Rattus norvegicus [30] = assay: Tested for acute anti-inflammatory activity of the antirat serum-induced edema in rats at dose of 10 mg/kg at time interval- 2 hr; summary of the method: as §1

## COc1ccc2c(c1)c(CC(=O)O)c(C)n2C(=O)c1ccc(Cl)cc1 [INDOMETHACIN]
Rattus norvegicus [1]
  inhibition in vivo at 0.1 mg/kg: 4.4%
Rattus norvegicus [2]
  inhibition in vivo at 0.1 mg/kg: -124%
Rattus norvegicus [3]
  inhibition in vivo at 0.1 mg/kg: 11.3%
Rattus norvegicus [4]
  inhibition in vivo at 0.1 mg/kg: 1.7%
Rattus norvegicus [5]
  inhibition in vivo at 0.1 mg/kg: 4%
Rattus norvegicus [6]
  inhibition in vivo at 0.1 mg/kg: -1.7%
Rattus norvegicus [7]
  inhibition in vivo at 10 mg/kg: -57.1%
Rattus norvegicus [8]
  inhibition in vivo at 10 mg/kg: 26.2%
Rattus norvegicus [9]
  inhibition in vivo at 10 mg/kg: 55.5%
Rattus norvegicus [10]
  inhibition in vivo at 10 mg/kg: 68.7%
Rattus norvegicus [11]
  inhibition in vivo at 10 mg/kg: 65.2%
Rattus norvegicus [12]
  inhibition in vivo at 1 mg/kg: -22.2%
Rattus norvegicus [13]
  inhibition in vivo at 1 mg/kg: 41.8%
Rattus norvegicus [14]
  inhibition in vivo at 1 mg/kg: 40.2%
Rattus norvegicus [15]
  inhibition in vivo at 1 mg/kg: 40%
Rattus norvegicus [16]
  inhibition in vivo at 1 mg/kg: 29.5%
Rattus norvegicus [17]
  inhibition in vivo at 1 mg/kg: 1.6%
Rattus norvegicus [18]
  inhibition in vivo at 0.1 mg/kg: -28.3%
Rattus norvegicus [19]
  inhibition in vivo at 0.1 mg/kg: 4.4%
Rattus norvegicus [20]
  inhibition in vivo at 0.1 mg/kg: 16.9%
Rattus norvegicus [21]
  inhibition in vivo at 10 mg/kg: -21.2%
Rattus norvegicus [22]
  inhibition in vivo at 10 mg/kg: -1.5%
Rattus norvegicus [23]
  inhibition in vivo at 10 mg/kg: 25.5%
Rattus norvegicus [24]
  inhibition in vivo at 10 mg/kg: 24.5%
Rattus norvegicus [25]
  inhibition in vivo at 1 mg/kg: -8.1%
Rattus norvegicus [26]
  inhibition in vivo at 1 mg/kg: -3%
Rattus norvegicus [27]
  inhibition in vivo at 1 mg/kg: 10%
Rattus norvegicus [28]
  inhibition in vivo at 1 mg/kg: 7.5%
Rattus norvegicus [29]
  inhibition in vivo at 0.1 mg/kg: -7.9%
Rattus norvegicus [30]
  inhibition in vivo at 10 mg/kg: 22.5%
